From ChEMBL document CHEMBL3860087, “New Broad-Spectrum Antibacterial Amphiphilic Aminoglycosides Active against Resistant Bacteria: From Neamine Derivatives to Smaller Neosamine Analogues” (J Med Chem, 2016)
Values after ≈ are worked out from the molar mass of the structure shown.

Columns and labels:
Staphylococcus aureus [1] = assay: Antibacterial activity against Staphylococcus aureus ATCC 25923 by microdilution method; assay type: functional
In short: (§1)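 Broth microdilution per CLSI in cation-adjusted Mueller–Hinton broth. Strains were grown overnight at 37 °C on trypticase soy agar, and a fresh culture was used. Starting inoculum was 10^6 cells.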

Staphylococcus aureus [2] = assay: Antibacterial activity against NorA expressing Staphylococcus aureus 1 by microdilution method
Staphylococcus aureus [3] = assay: Antibacterial activity against healthcare-acquired methicillin-resistant Staphylococcus aureus ATCC 33592 by microdilution method; assay type: functional; in short: as §1
Pseudomonas aeruginosa [4] = assay: Antibacterial activity against Pseudomonas aeruginosa ATCC 27853 by microdilution method; assay type: functional
In short: (§2)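 Strains grown overnight at 37 °C on trypticase soy agar; MIC by broth microdilution from fresh culture in cation-adjusted Mueller–Hinton broth, starting inoculum 10^6 cells, following CLSI recommendations.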

Pseudomonas aeruginosa [5] = assay: Antibacterial activity against AAC6'-2A expressing Pseudomonas aeruginosa F03 by microdilution method; assay type: functional; in short: as §2
Pseudomonas aeruginosa [6] = assay: Antibacterial activity against MexXY expressing Pseudomonas aeruginosa PA22 by microdilution method; assay type: functional; in short: as §2
Pseudomonas aeruginosa [7] = assay: Antibacterial activity against triABC deficient Pseudomonas aeruginosa PA406 by microdilution method; assay type: functional; in short: as §2
Acinetobacter lwoffii [8] = assay: Antibacterial activity against Acinetobacter lwoffii ATCC 17925 by microdilution method; assay type: functional; in short: as §2
Acinetobacter lwoffii [9] = assay: Antibacterial activity against APH3'-VIA expressing Acinetobacter lwoffii AI.88-483 by microdilution method; assay type: functional; in short: as §2
Escherichia coli [10] = assay: Antibacterial activity against AAC6'-IB expressing Escherichia coli PAZ505H8101 by microdilution method; assay type: functional; in short: as §2
Escherichia coli [11] = assay: Antibacterial activity against ANT2''-IA expressing Escherichia coli L8058.1 by microdilution method; assay type: functional; in short: as §2
Klebsiella pneumoniae = assay: Antibacterial activity against Klebsiella pneumoniae ATCC 700603 by microdilution method; assay type: functional; in short: as §2
[12] = Cytotoxicity against mouse J774 cells assessed as cell viability at 10 uM after 24 hrs by MTT assay relative to control; assay type: toxicity, cell-based; conditions: J774 cells, read-out: Activity
In short: (§3)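 Murine J774 macrophages exposed 24 h to 10 or 30 μM compound, then 1 h with 0.2 mg/mL MTT; reaction stopped with DMSO, OD read at 570 nm as metabolic-activity viability. Number of independent experiments given per value.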

[13] = Cytotoxicity against mouse J774 cells assessed as cell viability at 30 uM after 24 hrs by MTT assay relative to control; assay type: toxicity, cell-based; conditions: J774 cells, read-out: Activity; in short: as §3
Escherichia coli [14] = assay: microbe, parasite or virus in culture; conditions: ATCC 25922

CCCCCCCCCO[C@@H]1[C@@H](N)[C@@H](OCC(O)CO)O[C@H](CN)[C@H]1OCCCCCCCCC (mixture of isomers)
MIC (Staphylococcus aureus [1]): 2 µg/mL | MIC (Staphylococcus aureus [2]): 2 µg/mL | MIC (Staphylococcus aureus [3]): 2 µg/mL | MIC (Pseudomonas aeruginosa [4]): 64 µg/mL | MIC (Pseudomonas aeruginosa [5]): 64 µg/mL | MIC (Pseudomonas aeruginosa [6]): 64 µg/mL | MIC (Pseudomonas aeruginosa [7]): 64 µg/mL | MIC (Acinetobacter lwoffii [8]): 1 µg/mL | MIC (Acinetobacter lwoffii [9]): 8 µg/mL | MIC (Escherichia coli [10]): 16 µg/mL | MIC (Escherichia coli [11]): 8 µg/mL | MIC (Klebsiella pneumoniae): 64 µg/mL | viability at 24 h, 10 µM [12]: 89.7% | viability at 24 h, 30 µM [13]: 8.8% | MIC (Escherichia coli [14]): 8 µg/mL

CCCCCCCCCO[C@@H]1[C@@H](N)[C@@H](OC[C@@H](O)CN)O[C@H](CN)[C@H]1OCCCCCCCCC
MIC (Staphylococcus aureus [1]): 2 µg/mL (≈ 3.97 µM) | MIC (Staphylococcus aureus [2]): 1 µg/mL (≈ 1.99 µM) | MIC (Staphylococcus aureus [3]): 2 µg/mL (≈ 3.97 µM) | MIC (Pseudomonas aeruginosa [4]): 4 to 8 µg/mL (≈ 7.94 to 15.9 µM) | MIC (Pseudomonas aeruginosa [5]): 8 µg/mL (≈ 15.9 µM) | MIC (Pseudomonas aeruginosa [6]): 8 µg/mL (≈ 15.9 µM) | MIC (Pseudomonas aeruginosa [7]): 4 to 8 µg/mL (≈ 7.94 to 15.9 µM) | MIC (Acinetobacter lwoffii [8]): 2 µg/mL (≈ 3.97 µM) | MIC (Acinetobacter lwoffii [9]): 4 µg/mL (≈ 7.94 µM) | MIC (Escherichia coli [10]): 4 µg/mL (≈ 7.94 µM) | MIC (Escherichia coli [11]): 4 to 8 µg/mL (≈ 7.94 to 15.9 µM) | MIC (Klebsiella pneumoniae): 8 µg/mL (≈ 15.9 µM) | viability at 24 h, 10 µM [12]: 85.1% | viability at 24 h, 30 µM [13]: 7.2% | MIC (Escherichia coli [14]): 4 µg/mL (≈ 7.94 µM)

NC[C@@H]1O[C@H](O[C@H]2[C@@H](O)[C@H](O[C@@H]3[C@@H](O)[C@H](N)C[C@H](N)[C@H]3O[C@H]3O[C@H](CN)[C@@H](O)[C@H](O)[C@H]3N)O[C@@H]2CO)[C@H](N)[C@@H](O)[C@@H]1O [FRAMYCETIN]
MIC (Staphylococcus aureus [1]): 1 to 2 µg/mL (≈ 1.63 to 3.25 µM) | MIC (Staphylococcus aureus [2]): 0.5 µg/mL (≈ 0.813 µM) | MIC (Staphylococcus aureus [3]): > 128 µg/mL | MIC (Pseudomonas aeruginosa [4]): 64 µg/mL (≈ 104 µM) | MIC (Pseudomonas aeruginosa [5]): 128 µg/mL (≈ 208 µM) | MIC (Pseudomonas aeruginosa [6]): 32 to 64 µg/mL (≈ 52.1 to 104 µM) | MIC (Pseudomonas aeruginosa [7]): 2 µg/mL (≈ 3.25 µM) | MIC (Acinetobacter lwoffii [8]): < 0.25 µg/mL | MIC (Acinetobacter lwoffii [9]): 64 to 128 µg/mL (≈ 104 to 208 µM) | MIC (Escherichia coli [10]): 4 µg/mL (≈ 6.51 µM) | MIC (Escherichia coli [11]): 1 µg/mL (≈ 1.63 µM) | MIC (Klebsiella pneumoniae): 4 to 8 µg/mL (≈ 6.51 to 13 µM) | viability at 24 h, 10 µM [12]: 87.3% | viability at 24 h, 30 µM [13]: 69.8% | MIC (Escherichia coli [14]): 2 µg/mL (≈ 3.25 µM)

CCCCCCCCCO[C@@H]1[C@@H](N)[C@@H](OCC(O)CNCCCO)O[C@H](CN)[C@H]1OCCCCCCCCC (mixture of isomers)
MIC (Staphylococcus aureus [1]): 2 µg/mL | MIC (Staphylococcus aureus [2]): 1 to 2 µg/mL | MIC (Staphylococcus aureus [3]): 1 to 2 µg/mL | MIC (Pseudomonas aeruginosa [4]): 8 µg/mL | MIC (Pseudomonas aeruginosa [5]): 8 µg/mL | MIC (Pseudomonas aeruginosa [6]): 8 µg/mL | MIC (Pseudomonas aeruginosa [7]): 8 µg/mL | MIC (Acinetobacter lwoffii [8]): 1 µg/mL | MIC (Acinetobacter lwoffii [9]): 8 µg/mL | MIC (Escherichia coli [10]): 4 µg/mL | MIC (Escherichia coli [11]): 4 µg/mL | MIC (Klebsiella pneumoniae): 8 to 16 µg/mL | viability at 24 h, 10 µM [12]: 89.9% | viability at 24 h, 30 µM [13]: 13.7% | MIC (Escherichia coli [14]): 4 to 8 µg/mL

GENTAMICIN
MIC (Staphylococcus aureus [1]): 0.25 to 0.5 µg/mL | MIC (Staphylococcus aureus [3]): 1 µg/mL | MIC (Pseudomonas aeruginosa [4]): 1 µg/mL | MIC (Pseudomonas aeruginosa [5]): > 128 µg/mL | MIC (Pseudomonas aeruginosa [6]): 4 µg/mL | MIC (Pseudomonas aeruginosa [7]): < 0.25 µg/mL | MIC (Acinetobacter lwoffii [8]): < 0.25 µg/mL | MIC (Acinetobacter lwoffii [9]): 2 µg/mL | MIC (Escherichia coli [10]): 1 µg/mL | MIC (Escherichia coli [11]): 64 µg/mL | MIC (Klebsiella pneumoniae): 4 to 8 µg/mL

C=CCO[C@H]1O[C@H](CN)[C@@H](OCCCc2ccc3ccccc3c2)[C@H](OCCCc2ccc3ccccc3c2)[C@H]1N
MIC (Staphylococcus aureus [1]): 4 to 8 µg/mL (≈ 7.21 to 14.4 µM) | MIC (Staphylococcus aureus [2]): 4 µg/mL (≈ 7.21 µM) | MIC (Staphylococcus aureus [3]): 4 to 8 µg/mL (≈ 7.21 to 14.4 µM) | MIC (Pseudomonas aeruginosa [4]): 128 µg/mL (≈ 231 µM) | MIC (Pseudomonas aeruginosa [5]): > 128 µg/mL | MIC (Pseudomonas aeruginosa [6]): > 128 µg/mL | MIC (Pseudomonas aeruginosa [7]): 32 µg/mL (≈ 57.7 µM) | MIC (Acinetobacter lwoffii [8]): 4 to 8 µg/mL (≈ 7.21 to 14.4 µM) | MIC (Acinetobacter lwoffii [9]): 64 µg/mL (≈ 115 µM) | MIC (Escherichia coli [10]): 64 µg/mL (≈ 115 µM) | MIC (Escherichia coli [11]): 64 µg/mL (≈ 115 µM) | MIC (Klebsiella pneumoniae): 128 µg/mL (≈ 231 µM) | viability at 24 h, 10 µM [12]: 105% | viability at 24 h, 30 µM [13]: 7% | MIC (Escherichia coli [14]): 32 to 64 µg/mL (≈ 57.7 to 115 µM)

NC[C@H]1O[C@H](O[C@H]2[C@H](O)[C@@H](O)[C@H](N)C[C@@H]2N)[C@H](N)[C@@H](O)[C@@H]1O [NEAMINE]
MIC (Staphylococcus aureus [1]): 16 to 32 µg/mL (≈ 49.6 to 99.3 µM) | MIC (Staphylococcus aureus [2]): 8 µg/mL (≈ 24.8 µM) | MIC (Staphylococcus aureus [3]): > 128 µg/mL | MIC (Pseudomonas aeruginosa [4]): > 128 µg/mL | MIC (Pseudomonas aeruginosa [5]): > 128 µg/mL | MIC (Pseudomonas aeruginosa [6]): > 128 µg/mL | MIC (Pseudomonas aeruginosa [7]): 64 µg/mL (≈ 199 µM) | MIC (Acinetobacter lwoffii [8]): 0.5 µg/mL (≈ 1.55 µM) | MIC (Acinetobacter lwoffii [9]): > 128 µg/mL | MIC (Escherichia coli [10]): > 128 µg/mL | MIC (Escherichia coli [11]): 32 µg/mL (≈ 99.3 µM) | MIC (Klebsiella pneumoniae): 32 µg/mL (≈ 99.3 µM) | viability at 24 h, 10 µM [12]: 94.8% | viability at 24 h, 30 µM [13]: 84.4% | MIC (Escherichia coli [14]): 32 µg/mL (≈ 99.3 µM)

NC[C@H]1O[C@H](O[C@H]2[C@H](O)[C@@H](O)[C@H](N)C[C@@H]2N)[C@H](N)[C@@H](OCc2ccc3ccccc3c2)[C@@H]1OCc1ccc2ccccc2c1
MIC (Staphylococcus aureus [1]): 2 to 4 µg/mL (≈ 3.32 to 6.64 µM) | MIC (Staphylococcus aureus [2]): 2 to 4 µg/mL (≈ 3.32 to 6.64 µM) | MIC (Staphylococcus aureus [3]): 4 to 8 µg/mL (≈ 6.64 to 13.3 µM) | MIC (Pseudomonas aeruginosa [4]): 16 µg/mL (≈ 26.5 µM) | MIC (Pseudomonas aeruginosa [5]): 128 µg/mL (≈ 212 µM) | MIC (Pseudomonas aeruginosa [6]): 128 µg/mL (≈ 212 µM) | MIC (Pseudomonas aeruginosa [7]): 2 to 4 µg/mL (≈ 3.32 to 6.64 µM) | MIC (Acinetobacter lwoffii [8]): 4 µg/mL (≈ 6.64 µM) | MIC (Acinetobacter lwoffii [9]): > 128 µg/mL | MIC (Escherichia coli [10]): 8 to 16 µg/mL (≈ 13.3 to 26.5 µM) | MIC (Escherichia coli [11]): 16 to 32 µg/mL (≈ 26.5 to 53.1 µM) | MIC (Klebsiella pneumoniae): > 128 µg/mL | viability at 24 h, 10 µM [12]: 79.1% | MIC (Escherichia coli [14]): 16 to 32 µg/mL (≈ 26.5 to 53.1 µM)
